Reference: ChEMBL document CHEMBL3228033, “Cyclic amidine inhibitors of indolamine N-methyltransferase” (J Med Chem, 1979)

These compounds were tested on Oryctolagus cuniculus (assay: In vivo inhibition of New Zealand white rabbit lung INMT at 0.5 %, po in drinking water for 5 days).
Assay type: functional
Summary of the method: (§1)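 Male NZW rabbits, three per group, received compound in drinking water (pH 7) throughout, with water for controls. Afterwards decapitated and bled out. Crude lung INMT (54 000g supernatant) assayed by the standard in vitro [14C]SAM/NMT method. Activity taken as cpm/mg protein after 1 h at 37 °C, read in the toluene-isoamyl alcohol phase. Means ± SEM.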
`C1CN2CCSCC2=N1.O=C(O)/C=C/C(=O)O` was tested, and the “inhibition (INH)” value was 75%.

The compounds below were run against Indolethylamine N-methyltransferase (Oryctolagus cuniculus, UniProt O97972) (assay: Inhibition of New Zealand white rabbit lung INMT using N-methyltryptamine as substrate after 60 to 90 mins by liquid scintillation counting in presence of S-methyl-[14C]adenosylmethionine).
Indolethylamine N-methyltransferase (Oryctolagus cuniculus, UniProt O97972), sequence (O97972 whole entry): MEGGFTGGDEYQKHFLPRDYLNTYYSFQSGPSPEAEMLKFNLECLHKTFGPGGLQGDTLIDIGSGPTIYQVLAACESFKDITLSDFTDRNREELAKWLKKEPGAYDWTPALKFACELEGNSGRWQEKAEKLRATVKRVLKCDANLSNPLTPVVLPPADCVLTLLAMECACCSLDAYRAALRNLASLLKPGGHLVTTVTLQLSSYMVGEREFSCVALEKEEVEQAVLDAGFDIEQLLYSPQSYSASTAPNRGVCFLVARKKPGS
Summary of the method: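 Enzyme from male rabbit lung: homogenate in 0.15 M KCl with 10^-4 M DTT and EDTA, 50 000 g supernatant, 40-60% ammonium sulfate fraction dialysed (some runs further Sephadex G-150 purified). Incubation in potassium phosphate pH 7.9 with N-methyltryptamine and S-[methyl-14C]adenosylmethionine, test compound in water or 5% DMSO, 37 °C. Stopped with borate pH 10; 14C-DMT extracted into isoamyl alcohol.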
`NC1=NCCC1` was tested, and the IC50 was 33.6 µM. Compound `CCN1CCSC1=N` has an IC50 of 0.2 µM. For `CC1CCC2=NCCN21` (stereo not drawn), the IC50 was 9.3 µM. Compound `C/N=C1/NCCS1` has an IC50 of 7.7 µM. With `CC1CC2=NCCCN2C1` (stereo not drawn) the IC50 was 7 µM. Work on `C/N=C1\CCCN1` yielded an IC50 of 27.1 µM. Work on `Cn1c(F)cccc1=N` yielded an IC50 of 5.3 µM. `C1CCC2=NCCCN2CC1` showed an IC50 of 8 µM. `CN1CCSCC1=N` showed an IC50 of 6.3 µM. Work on `CN1CCC=CC1=N` yielded an IC50 of 0.9 µM. Compound `C=CCn1ccccc1=N` has an IC50 of 1.58 µM. Compound `CC1CCC2=NCCCN21` (stereo not drawn) has an IC50 of 13.2 µM. With `CN1CCC/C1=N\C1CC1` the IC50 was > 10.3 µM. `Cn1ccncc1=N` was tested, and the IC50 was > 5260 µM. In the case of `Cn1cccc/c1=N\C1CC1`, the IC50 is reported as > 10.1 µM. Compound `Cn1cccc(C#N)c1=N` has an IC50 of 179 µM. Work on `Cn1ccc(=N)cc1` yielded an IC50 of 6.2 µM. With `C/N=c1\cccc(F)n1C` the IC50 was 74 µM. Compound `C[N+]1=C2CCCN2CCC1` has an IC50 of 38.7 µM. In the case of `Cn1cc(F)ccc1=N`, the IC50 is reported as 69.8 µM. `C1CN2CCSCC2=N1.O=C(O)/C=C/C(=O)O` showed an IC50 of 0.5 µM. Work on `C=CCN1CCSC1=N` yielded an IC50 of 7.1 µM. `[O-][S+]1CCN2CCN=C2C1` (stereo not drawn) was tested, and the IC50 was 3.6 µM. For `CCN1CCCC1=N`, the IC50 was 1.6 µM. Work on `Cc1cc(=N)sn1C` yielded an IC50 of 19.6 µM. `N#CCn1ccc(=N)cc1` was tested, and the IC50 was > 148 µM. In the case of `Cn1cccc/c1=N\CC(F)(F)F`, the IC50 is reported as > 9.2 µM. `C/N=c1\ccsn1C` showed an IC50 of 6.9 µM. In the case of `C=C1CN=C2CCCN2C1`, the IC50 is reported as 43.3 µM. `C1CC2=NCCN2C1` was tested, and the IC50 was 0.04 µM. `C1CCN2CCCC2=NC1` gave an IC50 of 74.8 µM. For `N=c1ccccn1CC(F)(F)F`, the IC50 was > 9.7 µM. `CC1=CSCC2=NCCN12` showed an IC50 of 45.4 µM. Compound `CNN1CCSC1=N` has an IC50 of 1.5 µM. For `CCOc1cccc(=N)n1C`, the IC50 was > 10.3 µM. `Cn1cc(C(F)(F)F)sc1=N` was tested, and the IC50 was > 88.6 µM. In the case of `Cc1ccn(C)c(=N)c1`, the IC50 is reported as 2.8 µM. `C1CCN2CCCN=C2C1` gave an IC50 of 0.7 µM. In the case of `C1CCN2CCN=C2C1`, the IC50 is reported as 0.17 µM. `C/N=C1\SCCN1C` was tested, and the IC50 was 8.1 µM. For `CN1CCC/C1=N\CC(F)(F)F`, the IC50 was > 92.6 µM. Compound `C/N=C1\CSC=CN1C` has an IC50 of 9.8 µM. With `c1ccc(C2(c3ccccc3)CC3=NCCN3C2)cc1` the IC50 was > 330 µM. `CCCN1CCSC1=N` was tested, and the IC50 was 9.9 µM. With `CN1C=CCSC1=N` the IC50 was 2 µM. `Cn1c(N)cccc1=N` showed an IC50 of 6.2 µM. In the case of `CN1CCCC1=N`, the IC50 is reported as 1.5 µM. In the case of `N=C1CCCN1C1CC1`, the IC50 is reported as 67 µM. `ClC1CCCN2CCN=C12` (stereo not drawn) was tested, and the IC50 was 52.2 µM. In the case of `C[n+]1ccccc1CC#N`, the IC50 is reported as > 11.7 µM. Compound `CN1C=CSCC1=N` has an IC50 of 3 µM. `CCN1CCCSC1=N` gave an IC50 of 1.8 µM. With `N=C1SCCN1Cc1ccncc1` the IC50 was > 6.9 µM. Work on `CC1CN(C)C(=N)S1` (stereo not drawn) yielded an IC50 of 7.9 µM. Work on `C1CCC2(CC1)CCC1=NCCN12` yielded an IC50 of 141 µM. Compound `CC(C)CN1CCCC1=N` has an IC50 of 19.4 µM. With `c1ccc(C2CC3=NCCN3C2)cc1` (stereo not drawn) the IC50 was > 330 µM. For `CCOC(CN1CCCC1=N)OCC`, the IC50 was > 106 µM. `CN1CCOC1=N` showed an IC50 of 40 µM. Work on `CC1CN2CCN=C2CS1` (stereo not drawn) yielded an IC50 of 30.3 µM. With `c1ccc2c(c1)CN1CCN=C21` the IC50 was > 330 µM. In the case of `Cn1ccsc1=N`, the IC50 is reported as 2 µM. For `Cn1cccc/c1=N\CCO`, the IC50 was > 8.9 µM. Work on `CN1CCSC1=N.I` yielded an IC50 of 0.8 µM. Compound `C/N=c1\cnsn1C` has an IC50 of 5.2 µM. In the case of `N=C1CCCN1CCc1ccccc1`, the IC50 is reported as 3720 µM. `CC1CC2=NCCN2C1` (stereo not drawn) was tested, and the IC50 was 3.8 µM. `Cn1ccccc1=N` gave an IC50 of 1.6 µM. Work on `CN1CCCSC1=N` yielded an IC50 of 2 µM. `c1cn2c(n1)CCC2` was tested, and the IC50 was 83.1 µM. For `C1CN=C2CCCN2C1`, the IC50 was 1.67 µM. In the case of `C(=C1/CCC2=NCCCN21)/c1ccccc1`, the IC50 is reported as 37.1 µM. In the case of `CC1(C)CC2=NCCN2C1`, the IC50 is reported as 54.2 µM. `C#CCN1CCSC1=N` gave an IC50 of 13.8 µM. For `C1CN2C(=N1)C1CC3CC(C1)CC2C3`, the IC50 was > 330 µM. For `C1CN2CCOCC2=N1`, the IC50 was 13.8 µM. Compound `c1ccc2c(c1)CC1C2CC2=NCCN21` (stereo not drawn) has an IC50 of 16.4 µM. In the case of `c1ccc2c(c1)SCC1=NCCN12`, the IC50 is reported as > 330 µM. For `C/N=C1\CCCN1C`, the IC50 was 31.2 µM. `C1=CN2CCN=C2CS1` showed an IC50 of 18 µM. `C/N=c1\cccc(NC)n1C` was tested, and the IC50 was 13.1 µM.

These compounds were tested on Oryctolagus cuniculus (assay: In vivo inhibition of New Zealand white rabbit INMT-mediated [14C]NMT to [14C]DMT conversion in lung at 0.5 %, po in drinking water for 5 days).
Assay type: functional
Summary of the method: (§2)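 Male NZW rabbits (400-500 g), three per group, given 0.5% (v/v) in drinking water for 5 days; controls water. Day 5: pheniprazine 5 mg/kg iv, then 6 h later 25 µCi (0.5 mg) [14C]NMT iv. After 5 min, decapitation; lung and brain frozen in liquid nitrogen. [14C]DMT counted as cpm/g tissue. Values are means of three animals, with Student's t test.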
In the case of `C1CN2CCSCC2=N1.O=C(O)/C=C/C(=O)O`, the “inhibition (INH)” value is reported as 64%.

These compounds were tested on Oryctolagus cuniculus (assay: In vivo inhibition of New Zealand white rabbit lung INMT at 0.02 %, po in drinking water for 12 days).
Assay type: functional
Summary of the method: as §1
For `CN1CCSC1=N.I`, the “inhibition (INH)” value was 76%.

The compounds below were run on Oryctolagus cuniculus (assay: In vivo inhibition of New Zealand white rabbit INMT-mediated [14C]NMT to [14C]DMT conversion in brain at 0.5 %, po in drinking water for 5 days).
Assay type: functional
Summary of the method: as §2
`C1CN2CCSCC2=N1.O=C(O)/C=C/C(=O)O` was tested, and the “inhibition (INH)” value was 57%.

What follows are compounds tested against Indolethylamine N-methyltransferase (Homo sapiens, UniProt O95050) (assay: Inhibition of human lung INMT using N-methyltryptamine as substrate after 90 mins by liquid scintillation counting in presence of S-methyl-[14C]adenosylmethionine).
Indolethylamine N-methyltransferase (Homo sapiens, UniProt O95050), sequence (O95050 whole entry): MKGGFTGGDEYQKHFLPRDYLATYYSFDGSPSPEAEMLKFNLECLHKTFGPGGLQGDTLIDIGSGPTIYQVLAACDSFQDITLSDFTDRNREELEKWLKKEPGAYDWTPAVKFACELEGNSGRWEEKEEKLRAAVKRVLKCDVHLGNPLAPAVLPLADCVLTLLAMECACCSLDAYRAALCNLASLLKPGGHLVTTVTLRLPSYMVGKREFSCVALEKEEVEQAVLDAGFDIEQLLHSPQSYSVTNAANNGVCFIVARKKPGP
Work on `C1CCC2=NCCCN2CC1` yielded an IC50 of 25.7 µM. `C1CCN2CCCC2=NC1` was tested, and the IC50 was 852 µM. `Cn1cc(C(F)(F)F)sc1=N` was tested, and the IC50 was > 86.6 µM.
